Screening data deposited in PubChem BioAssay by Sanford-Burnham Center for Chemical Genomics.
Most compounds without a hit are left out; they make up all but 1.5% or so of the library.
CXCR6 inh: CXCR6 receptor inhibitors, primary screen, cell-based, beta-arrestin, luminescence, CHO-K1 PathHunter, 1536-well | 0.36% of 360,000 active | C-X-C chemokine receptor type 6 (Homo sapiens), O00574 | inhibition, % at 20 µM | AID 602244, 2012; in the data active means inhibition above about 34%, passing the limit was not always enough;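 further: antagonist mode with CXCL16 agonist at 10 nM final; 0% = 10 nM CXCL16 with DMSO and 100% = unstimulated wells without agonist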
Target sequence (O00574 whole entry, looked up): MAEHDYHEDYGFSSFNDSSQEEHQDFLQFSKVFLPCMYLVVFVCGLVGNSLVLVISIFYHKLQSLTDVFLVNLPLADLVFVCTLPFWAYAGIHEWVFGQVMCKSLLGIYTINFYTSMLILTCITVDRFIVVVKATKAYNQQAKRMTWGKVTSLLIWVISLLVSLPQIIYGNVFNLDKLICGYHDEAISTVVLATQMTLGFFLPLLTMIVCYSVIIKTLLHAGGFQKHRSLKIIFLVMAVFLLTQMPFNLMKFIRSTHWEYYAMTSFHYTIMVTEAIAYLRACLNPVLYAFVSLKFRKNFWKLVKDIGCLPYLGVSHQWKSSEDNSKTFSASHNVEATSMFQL
APJ antagonist: antagonists of human apelin receptor APJ, primary screen, CHO-K1 cells, beta-arrestin complementation, luminescence; inhibition, % at 20 µM; 0.32% of 330,000 active; AID 2521, 2010;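 active means inhibition above about 40% at 20 µM, limit read from the data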;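 further: cells challenged with 10 nM apelin-13 agonist together with compound; plate controls were apelin-13 plus DMSO wells for no effect and DMSO wells lacking apelin-13 for full effect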
EBI2 block: EBI2 receptor antagonists, beta-arrestin recruitment, primary screen, cell-based, luminescence, 7a,25-OHC stimulation, uHTS; 7a,25-OHC stimulated; inhibition, % at 5 µM; 0.81% of 360,000 active; in the data active means inhibition above about 38%;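 further: enzyme fragment complementation signal reports receptor beta-arrestin coupling in cells; 0% = agonist plus DMSO wells and 100% = wells without agonist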
APJ agonist: agonists of human apelin receptor APJ, primary screen, CHO-K1 cells, PathHunter beta-arrestin, luminescence | 0% DMSO wells, 100% apelin | activation, % at 20 µM | 0.11% of 330,000 active;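 active means activation more than six SD over the plate average, tested at 20 µM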;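 further: 0% = DMSO alone and 100% = apelin-13 at 10 nM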
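Test system – PathHunter CHO-K1 APJ (AGTRL-1) beta-arrestin reporter cells · Input – 1000 cells/well · Compound – single test compound dose, 20 µM final, 1% DMSO · Times – compound stimulation 90 min at 25 °C, detection 60 min · Technique – beta-gal luminescence · Read-out basis – APJ–arrestin association signal · Control set – negative DMSO alone, positive Apelin-13 at 10 nM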
CCR6 antag: CCR6 receptor antagonists, primary screen, cell-based, CHO-K1, luminescence, beta-arrestin, uHTS. 0.49% of 340,000 active. AID 493098, 2011. C-C chemokine receptor type 6 (Homo sapiens), P51684. CHO-K1 CCR6 PathHunter beta-arrestin, CCL20-stimulated. inhibition, % at 20 µM;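 active means compounds whose inhibition of the agonist-driven luminescence signal at 20 µM reaches about 50%, limit read from the data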;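 further: cells stimulated with CCL20 at 14 nM final; plate controls were DMSO with CCL20 for no effect and DMSO without agonist for full effect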
APJ ag confirm: agonists of human apelin receptor APJ, confirmation, cell-based, single concentration, CHO-K1, beta-arrestin, luminescence; shares compounds with APJ agonist; CHO-K1 APJ PathHunter beta-arrestin; activation, % at 20 µM; 10% of 310 active;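 active means activation above 40%, taking the highest of four retests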;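 further: plate controls were DMSO wells for no effect and apelin-13 at 10 nM for full effect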
An asterisk follows results filed as active; nt = no result shown.

SMILES | CXCR6 inh | APJ antagonist | EBI2 block | APJ agonist | CCR6 antag | APJ ag confirm
O=C(Nc1cc(S(=O)(=O)Nc2ccc(Cl)cc2)ccc1N1CCCCC1)c1ccc(F)cc1 | 15 | -11 | 29 | -3 | 14 | nt
O=C1[C@H](Cc2ccccc2)NCC=CC[C@H](c2ccc(Cl)cc2)N1Cc1ccccc1 | 0 | nt | 2 | nt | 6 | nt
Cn1ncc2c(O/N=C(\N)c3ccc(C(C)(C)C)cc3)ncnc21 | -34 | -65 | 2 | 27* | -32 | 62*
CCN(CC)C(=O)c1cc(-c2ccc3c(c2)OCO3)on1 | 2 | 12 | 5 | -2 | 13 | nt
O=S(=O)(NNc1ncc(C(F)(F)F)cc1Cl)c1ccc(F)cc1F | -3 | 30 | -5 | 0 | -16 | nt
Cc1ccc(S(=O)(=O)NC(=O)C2(C)CCN2C(=O)CC2CCCC2)cc1 (stereo not given) | -1 | nt | -3 | nt | nt | nt
CC(C)(C)OC(=O)Nc1ccccc1-n1nnnc1C(C(=O)c1ccc(F)cc1)N1CCN(c2ccccn2)CC1 (stereo not given) | nt | nt | 1 | nt | nt | nt
N/C(=N\OS(=O)(=O)c1ccc2ccccc2c1)c1ccncc1 | -19 | -31 | -22 | 28* | -27 | 68*
Cc1ccc(CCN=c2c([N+](=O)[O-])nn(-c3ccccc3)n2O)cc1 | -13 | -46 | -9 | 14* | -24 | 25
Cc1cccn2c(=O)c3cc(C(=O)NC4CCCC4)n(C)c3nc12 | -11 | -13 | -7 | 3 | 9 | nt
C=CCn1c(SCCC)nc(O)cc1=O | -6 | -2 | -11 | 34* | 1 | 4
Cc1cccc(C(=O)O/N=C(\N)Cc2cccc3ccccc23)c1 | -17 | -143 | -12 | 42* | -24 | 33
CC1=NOC(=O)/C1=C\c1ccc(-c2cccc(Cl)c2)o1 | 96* | -24 | -9 | 15* | nt | 16
CNc1ccc2ncc(-c3ccccc3NC(C)=O)n2n1 | 2 | nt | -14 | nt | nt | nt
O=C(NCCOc1ccccc1)C(=O)c1c[nH]c2ccccc12 | -3 | -4 | -1 | -3 | 4 | nt
COc1ccc(C2CC(c3cccc(Cl)c3)=NN2c2ccc(S(N)(=O)=O)cc2)cc1 (stereo not given) | 3 | nt | 4 | nt | 18 | nt
Cc1onc(-c2ccccc2Cl)c1C(=O)O/N=C(\N)c1ccccc1 | -34 | -112 | -14 | 31* | -28 | 21
Cn1cnc2nc[nH]c2c1=O | -5 | nt | 3 | nt | -2 | nt
N#CC1=C(c2ccccc2)/C(=C/c2ccccc2)OC1=O | 35 | -18 | 5 | 17* | 64* | 12
CCOCCn1cnc2sc(C(=O)NCCCN3CCOCC3)c(C)c2c1=O | -13 | 3 | -9 | 3 | -16 | nt
COc1cccc2sc3ccc(NCCC4CCCN4C)cc3c(=O)c12 (stereo not given) | -21 | -124 | -4 | 53* | 15 | 1
CC(C)(C)OC(=O)[C@H]1[C@H](c2ccc([N+](=O)[O-])cc2)C2(C(=O)c3ccccc3C2=O)C2c3ccccc3C=NN21 (stereo not given in full) | 2 | -2 | 9 | 43* | 17 | 44*
CCC(C)(C)C(=O)Nc1cc([N+](=O)[O-])ccc1Cl | -3 | -30 | -11 | -2 | -16 | nt
Cc1nnc(N2CCCC(C(=O)Nc3cc(F)ccc3F)C2)c2nn(-c3ccccc3)c(C)c12 (stereo not given) | 0 | -20 | -10 | 21* | 4 | 30
COc1ccc2[nH]c3c(c2c1)CCN1C(=O)N([C@@H](C)C(=O)NC2CCN(Cc4ccccc4)CC2)C(=O)[C@]31C | -5 | 8 | -5 | 18* | 8 | 38
O=[N+]([O-])c1cc(-c2nc3nc4ccccc4nc3n2CCc2ccccc2)cc([N+](=O)[O-])c1 | -6 | -49 | -6 | 17* | 13 | 10
